These results are taken from ChEMBL document CHEMBL1128436, “Synthesis and biological evaluation of a new series of sterols as potential hypocholesterolemic agents” (1995).

Activity calls are given as the source filed them. No cut-off for these calls is given here.

For test [1], the target named is Low-density lipoprotein receptor (Homo sapiens) (UniProt P01130). The test is described as follows: Capability of derepressing the transcription of human Low density lipoprotein receptor promoter in the presence of 25-hydroxycholesterol in CHO cells by luciferase assay. Format: cell-based. An outline of the steps:
(§1)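 Stably transfected CHO clone S27/B30 (LDL receptor promoter fused to firefly luciferase), grown to confluence (2-3 days, 37 °C, 5% CO2). Then 24 h in serum-free assay medium (DMEM/Ham's F-12 3:1, 0.5% bovine albumin) with 25-hydroxycholesterol 0.5 μg/mL plus compound at 0.30-20 μg/mL from ethanol stock, triplicate wells. Lysate luciferase peak light per μg protein (Coomassie). EC30 = concentration giving 30% rise over control. MA = % specific induction at 20 μg/mL.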

For test [2], the system named is CHO. The experiment in a line: Capability of derepressing the transcription of SV40 promoter in CHO cells by luciferase assay; NA= Not active within the test range 0-20 ug/mL. To be noted: Cricetulus griseus. Format: functional, cell-based. An outline of the steps:
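Counter-screen in CHO clone SV40/LN9, with luciferase driven by the SV40 promoter. Confluent monolayers were given compound at 0.30-20 μg/mL for 24 h in serum-free albumin assay medium, triplicate wells. Lysates were read for luciferase peak luminescence, normalized to lysate protein.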

The target of test [3] is Low-density lipoprotein receptor (Homo sapiens) (UniProt P01130). The experiment in a line: Capability of derepressing the transcription of Low density lipoprotein receptor promoter in the presence of 25-hydroxycholesterol in CHO cells measured as maximum activity at 20 ug/mL. Format: cell-based. The essentials:
as §1

The species entered for test [4] is Mesocricetus auratus. The experiment in a line: Serum cholesterol level change relative to the control value (366(24)) in hamsters at a dose of 0.2% of diet for 1 week.
Test [5] concerns Cricetinae gen. sp. The test is described as follows: Total serum cholesterol level with relative to the control value (366(24)) in hamsters at a dose of 0.2% of diet for 1 week. In kind it is functional, Cricetulus griseus.
Test [6] is filed under the species Mesocricetus auratus. The experiment in a line: Serum cholesterol level change relative to the control value (333(23)) in hamsters at a dose of 0.2% of diet for 1 week.
The subject of test [7] is Cricetinae gen. sp. The test is described as follows: Total serum cholesterol level with relative to the control value (333(23)) in hamsters at a dose of 0.2% of diet for 1 week. In kind it is functional, Cricetulus griseus.
The species named for test [8] is Mesocricetus auratus. The test is described as follows: Serum cholesterol level change relative to the control value (313(24)) in hamsters at a dose of 0.2% of diet for 1 week.
Test [9] has as its system Cricetinae gen. sp. The test is described as follows: Total serum cholesterol level with relative to the control value (313(24)) in hamsters at a dose of 0.2% of diet for 1 week. In kind it is functional, Cricetulus griseus.
Test [10] deals with CHO. The experiment in a line: In vitro [1-14C]-acetate]-cholesterol biosynthesis inhibition assay (14CACBI) in CHO cells; neg = Negative :no effect on biosynthesis of cholesterol. In kind it is functional, cell-based. To be noted: Cricetulus griseus. The essentials:
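Confluent CHO cells in replicate 100 mm dishes were held 20 h in assay medium without 25-hydroxycholesterol, with ethanol vehicle (0.5% v/v) or compound at 20 μg/mL. [1-14C]acetate was then added (final 1 μCi/mL) for 4 h more. Cells were scraped and sonicated, lipids separated, and the cholesterol band scraped and counted by scintillation.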

Test [11] deals with Low-density lipoprotein receptor (Homo sapiens) (UniProt P01130). The experiment in a line: Capability of derepressing the transcription of human Low density lipoprotein receptor promoter in the presence of 25-hydroxycholesterol in CHO cells by luciferase assay; NA= Not active within the test range 0-20 ug/mL. In kind it is cell-based. The essentials:
as §1

The species entered for test [12] is Mesocricetus auratus. The test is described as follows: Serum cholesterol level changes with relative to the control value (313(24)) in hamsters at a dose of 0.2% of diet for 1 week.

Sequence of Low-density lipoprotein receptor (Homo sapiens) (P01130 whole entry, the tested form may be a part): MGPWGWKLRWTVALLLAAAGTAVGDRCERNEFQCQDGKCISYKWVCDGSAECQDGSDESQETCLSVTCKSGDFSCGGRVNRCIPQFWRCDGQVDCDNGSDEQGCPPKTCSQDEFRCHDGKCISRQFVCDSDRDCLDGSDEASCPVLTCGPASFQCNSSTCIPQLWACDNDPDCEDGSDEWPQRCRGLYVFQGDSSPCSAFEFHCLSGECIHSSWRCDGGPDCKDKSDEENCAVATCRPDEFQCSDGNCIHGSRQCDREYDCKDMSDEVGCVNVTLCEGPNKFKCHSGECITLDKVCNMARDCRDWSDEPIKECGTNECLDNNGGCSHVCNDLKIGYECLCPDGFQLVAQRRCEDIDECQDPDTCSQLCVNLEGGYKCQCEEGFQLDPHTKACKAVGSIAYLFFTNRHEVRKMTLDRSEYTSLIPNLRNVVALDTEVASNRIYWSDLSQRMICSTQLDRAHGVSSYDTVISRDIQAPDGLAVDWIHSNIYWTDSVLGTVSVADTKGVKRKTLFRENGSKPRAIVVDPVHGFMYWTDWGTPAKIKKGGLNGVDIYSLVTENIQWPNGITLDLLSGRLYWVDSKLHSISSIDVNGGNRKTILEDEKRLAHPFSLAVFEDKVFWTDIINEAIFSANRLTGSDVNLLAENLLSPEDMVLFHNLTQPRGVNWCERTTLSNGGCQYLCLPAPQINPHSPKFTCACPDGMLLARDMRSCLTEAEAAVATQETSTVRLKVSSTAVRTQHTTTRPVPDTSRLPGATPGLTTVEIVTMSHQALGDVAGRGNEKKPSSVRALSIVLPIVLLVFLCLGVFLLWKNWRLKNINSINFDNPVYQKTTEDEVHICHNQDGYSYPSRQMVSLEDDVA

Usually EC30 stands for the point of the concentration-response curve where the effect stands at 30%. Regarding `CC(C)CCC[C@@H](C)[C@H]1CC[C@H]2[C@@H]3CCC4[C@H](Cc5ccc(F)cc5)[C@H](O)CC[C@]4(C)[C@H]3CC[C@]12C` (some centres undefined), the EC30 in [1] was found to be 17 µM. Besides, the outcome in the test on CHO [2] was inactive. In addition, the MA in [3] is 80%. Besides, the Relative change in the test listed under Mesocricetus auratus [4] was -50%. In addition, in the test on Cricetinae gen. sp. [5], the Total cholesterol came out at 181 mg/dL.

For `C=C(C)C[C@H]1C2CC[C@H]3[C@@H]4CC[C@H]([C@H](C)CC[C@@H](CC)C(C)C)[C@@]4(C)CC[C@@H]3[C@@]2(C)CC[C@H]1O` (some centres undefined), the concentration for an effect of 30% (EC30) in test [1] amounted to 3.1 µM. The Relative change in the test listed under Mesocricetus auratus [6] is listed as -41%. Also, in the test with CHO [2], the outcome was inactive. In addition, in [3], the MA amounted to 165%. The same compound gave a Total cholesterol in the test with Cricetinae gen. sp. [7] of 196 mg/dL.

For the compound `CC(C)CCC[C@@H](C)[C@H]1CC[C@H]2[C@@H]3CCC4[C@H](Cc5ccccc5)[C@H](O)CC[C@]4(C)[C@H]3CC[C@]12C` (some centres undefined), the concentration for an effect of 30% (EC30) in test [1] was determined as 32 µM. Moreover, the Relative change in the test filed under Mesocricetus auratus [8] was -35%. Moreover, the result with CHO [2] was inactive. In addition, in the test on Cricetinae gen. sp. [9], the Total cholesterol is 202 mg/dL. In addition, the Activity entry in the test with CHO [10] was “Negative”. Further, the MA in test [3] was found to be 44%.

On to `C=CC[C@H]1C2CC[C@H]3[C@@H]4CC[C@H]([C@H](C)CC[C@@H](CC)C(C)C)[C@@]4(C)CC[C@@H]3[C@@]2(C)CC[C@H]1O` (some centres undefined), for which, in test [1], the 30% effect concentration (EC30) is 8.2 µM. Moreover, the Relative change in the test filed under Mesocricetus auratus [6] is given as -35%. The result with CHO [2] was inactive. In test [3], the MA turned out to be 95%. For the same compound, in the test on Cricetinae gen. sp. [7], the Total cholesterol was 217 mg/dL.

Regarding `C/C=C/C[C@H]1C2CC[C@H]3[C@@H]4CC[C@H]([C@H](C)CCCC(C)C)[C@@]4(C)CC[C@@H]3[C@@]2(C)CC[C@@H]1O` (some centres undefined), in [11], the EC30 entry is “inactive”. Also, the Relative change in the test filed under Mesocricetus auratus [12] is reported as -22%. This compound returned a Total cholesterol in the test on Cricetinae gen. sp. [9] of 245 mg/dL.

With `C=CC[C@@H]1C[C@@]2(C)C(CC[C@H]3[C@@H]4CC[C@H]([C@H](C)CCCC(C)C)[C@@]4(C)CC[C@@H]32)C[C@@H]1O` (some centres undefined), in test [1], the 30% effect concentration (EC30) was found to be 41 µM. The Relative change in the test listed under Mesocricetus auratus [8] is listed as -33%. In addition, the result in the test on CHO [2] was inactive. In the test with Cricetinae gen. sp. [9], this compound returned a Total cholesterol of 209 mg/dL. Further, the Activity result in the test on CHO [10] is “Negative”. For the same compound, the MA in test [3] was determined as 60%.

For `C=CC[C@@H]1C(=O)CC[C@]2(C)[C@H]3CC[C@]4(C)[C@@H]([C@H](C)CCCC(C)C)CC[C@H]4[C@@H]3CC[C@@H]12`, in test [11], the EC30 entry is “inactive”. Also, in the test filed under Mesocricetus auratus [4], the Relative change is recorded as -27%. The same compound gave a Total cholesterol in the test with Cricetinae gen. sp. [5] of 267 mg/dL.

Regarding `CC(C)CCC[C@@H](C)[C@H]1CC[C@H]2[C@@H]3CC[C@H]4[C@H](Cc5ccccc5)C(=O)CC[C@]4(C)[C@H]3CC[C@]12C`, the Relative change in the test listed under Mesocricetus auratus [4] is recorded as -15%. Also, in the test on Cricetinae gen. sp. [5], the Total cholesterol stood at 312 mg/dL.

For the compound `C=CC[C@H]1C2CC[C@H]3[C@@H]4CC[C@H]([C@H](C)CCCC(C)C)[C@@]4(C)CC[C@@H]3[C@@]2(C)CC[C@@H]1O` (some centres undefined), the EC30 entry in test [11] is “inactive”. The Relative change in the test listed under Mesocricetus auratus [12] is -37%. In the test on Cricetinae gen. sp. [9], this compound came in with a Total cholesterol of 198 mg/dL.

For `CC(C)CCC[C@@H](C)[C@H]1CC[C@H]2[C@@H]3CCC4[C@H](C/C=C/Cl)[C@H](O)CC[C@]4(C)[C@H]3CC[C@]12C` (some centres undefined), in [1], the EC30 is 2 µM. Besides, the Relative change in the test filed under Mesocricetus auratus [6] was -44%. In the test on CHO [2], the result was inactive. In addition, the Activity result in the test on CHO [10] was “Negative”. The MA in [3] came out at 169%. The Total cholesterol in the test on Cricetinae gen. sp. [7] turned out to be 185 mg/dL.
